In brackets after ≈: the same amount, converted by molar mass.
Assays:
Staphylococcus aureus = test: Antibacterial activity against Staphylococcus aureus ATCC 25923 after 18 hrs by microdilution method; type: functional; details: ATCC 25923, 18 h
[1] = system: Staphylococcus epidermidis; test: Antibacterial activity against Staphylococcus epidermidis ATCC 12228 after 18 hrs by microdilution method; type: functional; details: ATCC 12228, 18 h
Micrococcus luteus = test: Antibacterial activity against Micrococcus luteus ATCC 9341 after 18 hrs by microdilution method; type: functional; details: ATCC 9341, 18 h
Bacillus subtilis = test: Antibacterial activity against Bacillus subtilis ATCC 6633 after 18 hrs by microdilution method; type: functional; details: ATCC 6633, 18 h
[2] = target: T1, 11-beta-hydroxysteroid dehydrogenase 1 (Homo sapiens, UniProt P28845); test: Inhibition of human 11beta-HSD1 expressed in HEK293 cells assessed as [3H]cortisol at 10 uM by scintillation proximity assay; type: cell-based
In short: (§1)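 Single-concentration screen at 10 μM by scintillation proximity assay, read as % inhibition. Microsomes were incubated with NADPH and [3H]-cortisone. The [3H]-cortisol formed was captured by a monoclonal antibody on protein A-coated SPA beads. Glycyrrhetinic acid served as positive control.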
Target sequence in this assay (P28845 whole entry, looked up): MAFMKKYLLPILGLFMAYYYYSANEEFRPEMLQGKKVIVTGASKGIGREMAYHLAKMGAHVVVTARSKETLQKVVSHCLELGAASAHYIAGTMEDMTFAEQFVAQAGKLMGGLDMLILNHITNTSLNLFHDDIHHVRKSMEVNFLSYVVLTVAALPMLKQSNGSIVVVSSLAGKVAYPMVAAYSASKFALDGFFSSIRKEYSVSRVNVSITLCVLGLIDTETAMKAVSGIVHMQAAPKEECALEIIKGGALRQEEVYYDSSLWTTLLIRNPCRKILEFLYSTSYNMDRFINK

[3] = target: 11-beta-hydroxysteroid dehydrogenase 1 (Mus musculus) (UniProt P50172); test: Inhibition of mouse 11beta-HSD1 expressed in HEK293 cells assessed as [3H]cortisol at 10 uM by scintillation proximity assay; type: cell-based; in short: as §1
11-beta-hydroxysteroid dehydrogenase 1 (Mus musculus), sequence (P50172 whole entry, looked up): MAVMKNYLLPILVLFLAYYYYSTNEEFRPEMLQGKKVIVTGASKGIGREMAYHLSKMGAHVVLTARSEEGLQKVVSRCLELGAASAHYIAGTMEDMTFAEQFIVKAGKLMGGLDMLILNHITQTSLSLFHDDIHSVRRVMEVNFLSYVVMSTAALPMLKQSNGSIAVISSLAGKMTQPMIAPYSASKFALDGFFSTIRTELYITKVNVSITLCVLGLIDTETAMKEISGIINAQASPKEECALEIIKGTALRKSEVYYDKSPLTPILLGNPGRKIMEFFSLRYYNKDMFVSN

[4] = target: T1, 11-beta-hydroxysteroid dehydrogenase 1; test: Inhibition of human 11beta-HSD1 expressed in HEK293 cells assessed as [3H]cortisol by scintillation proximity assay; type: cell-based
In short: (§2)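 IC50 by scintillation proximity assay. Enzyme source was microsomes from HEK293 cells stably transfected with human or murine 11β-HSD1. Microsomes were incubated with NADPH and [3H]-cortisone. Product [3H]-cortisol was captured by a monoclonal antibody coupled to protein A-coated SPA beads. Glycyrrhetinic acid served as positive control.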
Target sequence in this assay (P28845 whole entry): as the sequence (P28845 whole entry, looked up) above

[5] = target: 11-beta-hydroxysteroid dehydrogenase 1 (Mus musculus, UniProt P50172); test: Inhibition of mouse 11beta-HSD1 expressed in HEK293 cells assessed as [3H]cortisol by scintillation proximity assay; type: cell-based; in short: as §2
11-beta-hydroxysteroid dehydrogenase 1 (Mus musculus, UniProt P50172), sequence (P50172 whole entry): as the sequence (P50172 whole entry, looked up) above

Structure (SMILES) | MIC (Staphylococcus aureus) [µg/mL] | MIC [1] [µg/mL] | MIC (Micrococcus luteus) [µg/mL] | MIC (Bacillus subtilis) [µg/mL] | inhibition [2] [%] | inhibition [3] [%] | IC50 [4] [nM] | IC50 [5] [nM]
C=C(C)[C@@H]1CC[C@@H]2[C@]3(CC[C@]4(C)[C@@H]([C@H]5CC[C@H](C(C)(C)O)OC5)CC[C@@]24C)C[C@]13CCC(=O)O | 25 (≈ 52.9 µM) | 12.5 (≈ 26.4 µM) | 3.1 (≈ 6.56 µM) | 6.3 (≈ 13.3 µM) | > 60 | > 60 | 1900 | 240
C=C(C)[C@@H]1CC[C@@H]2[C@]3(CC[C@]4(C)[C@@H]([C@@H](CCC(=O)O)COC(C)=O)CC[C@@]24C)C[C@]13CCC(=O)O |  |  |  |  | > 60 | > 60 | 1900 | 
C=C(C)[C@@H]1CC[C@@H]2[C@]3(CC[C@]4(C)[C@@H]([C@H]5CC[C@@H](C(C)(C)O)OC5)CC[C@@]24C)C[C@]13CCC(=O)O | > 50 | > 50 | > 50 | > 50 |  |  |  | 
C=C(C)[C@@H]1CC[C@@H]2[C@]3(CC[C@]4(C)[C@@H]([C@@H](C/C=C/C(C)(C)O)COC(C)=O)CC[C@@]24C)C[C@]13CCC(=O)O | 25 (≈ 48.6 µM) | 12.5 (≈ 24.3 µM) | 6.3 (≈ 12.2 µM) | 6.3 (≈ 12.2 µM) | > 60 | > 60 | 2300 | 740
C=C(C)[C@@H]1CC[C@@H]2[C@]3(CC[C@]4(C)[C@@H]([C@H](C)C/C=C/C(C)(C)O)CC[C@@]24C)C[C@]13CCC(=O)O | > 50 | > 50 | 6.3 (≈ 13.8 µM) | 3.1 (≈ 6.79 µM) |  |  |  | 
C=C(C)[C@@H](O)CC[C@@H](COC(C)=O)[C@H]1CC[C@@]2(C)[C@@H]3CC[C@@H](C(=C)C)[C@@]4(CCC(=O)O)C[C@@]34CC[C@]12C | > 50 | 25 (≈ 48.6 µM) | 12.5 (≈ 24.3 µM) | 12.5 (≈ 24.3 µM) |  |  |  | 
C=C(C)[C@H](O)CC[C@@H](CO)[C@H]1CC[C@@]2(C)[C@@H]3CC[C@@H](C(=C)C)[C@@]4(CCC(=O)O)C[C@@]34CC[C@]12C | 25 (≈ 52.9 µM) | 25 (≈ 52.9 µM) | 12.5 (≈ 26.4 µM) | 6.3 (≈ 13.3 µM) | > 60 | > 60 | 1400 | 990
CC1COc2c(N3CCN(C)CC3)c(F)cc3c(=O)c(C(=O)O)cn1c23 (stereo not given) [OFLOXACIN] | 0.2 (≈ 0.553 µM) | 0.2 (≈ 0.553 µM) | 1.6 (≈ 4.43 µM) | 0.013 (≈ 0.036 µM) |  |  |  | 
C=C(C)[C@H](O)CC[C@@H](COC(C)=O)[C@H]1CC[C@@]2(C)[C@@H]3CC[C@@H](C(=C)C)[C@@]4(CCC(=O)O)C[C@@]34CC[C@]12C | > 50 | 25 (≈ 48.6 µM) | 12.5 (≈ 24.3 µM) | 12.5 (≈ 24.3 µM) |  |  |  | 
C=C(C)C(=O)CC[C@@H](COC(C)=O)[C@H]1CC[C@@]2(C)[C@@H]3CC[C@@H](C(=C)C)[C@@]4(CCC(=O)O)C[C@@]34CC[C@]12C | > 50 | > 50 | > 50 | 25 (≈ 48.8 µM) |  |  |  | 
C=C(C)[C@@H]1CC[C@@H]2[C@]3(CC[C@]4(C)[C@@H]([C@H](C)CC[C@H](O)C(C)(C)O)CC[C@@]24C)C[C@]13CCC(=O)O | > 50 | > 50 | 50 (≈ 105 µM) | 50 (≈ 105 µM) |  |  |  | 

— ChEMBL document CHEMBL3351840, “Lithocarpic Acids A-N, 3,4-seco-Cycloartane Derivatives from the Cupules of Lithocarpus polystachyus” (J Nat Prod, 2014)
